Measured values of several laboratories.
Lines come from different studies, so protocols differ.
CNR2: Cannabinoid receptor 2 (CNR2, Homo sapiens, UniProt P34972)
ADRB2: Beta-2 adrenergic receptor (ADRB2, Homo sapiens, UniProt P07550)
MMP2: 72 kDa type IV collagenase (MMP2, Homo sapiens, UniProt P08253)
HDAC7: Histone deacetylase 7 (HDAC7, Homo sapiens, UniProt Q8WUI4)

Cc1c(C(=O)NN2CCCCC2)nc(-c2ccc(Cl)cc2Cl)n1-c1ccc(OS(=O)(=O)CCC(C)C)cc1 — IC50 (CNR2; GTPγS binding, antagonist; cell membranes): 0.271 µM
NC(=O)c1ccc[n+]([C@@H]2O[C@H](COP(=O)([O-])OP(=O)(O)OC[C@H]3O[C@@H](n4cnc5c(N)ncnc54)[C@H](O)[C@@H]3O)[C@@H](O)[C@H]2O)c1 — IC50 (Protein mono-ADP-ribosyltransferase PARP6 (PARP6, Homo sapiens, UniProt Q2NL67); enzyme activity, inhibitor): 87 µM
COc1cc(N)c(Cl)cc1C(=O)CCC1CCN(CCNS(C)(=O)=O)CC1 — IC50 (ADRB2; ligand displacement, radioligand; cell membranes): 62.6 µM
CCC1(c2ccc(C)cc2)C(=O)N(C(=O)OC(C)C)N1C(=O)OC(C)C (stereo not shown) — IC50 (Protein phosphatase methylesterase 1 (Mus musculus, UniProt Q8BVQ5); enzyme activity, inhibitor): 1.3 µM
COc1ccc2nc(/N=C3/NC(=O)C(=Cc4ccc(O)c(OC)c4)S3)sc2c1 — IC50 (Aldo-keto reductase family 1 member B1 (Akr1b1, Rattus norvegicus, UniProt P07943); enzyme activity, inhibitor, absorbance; pH 6.2): 0.83 µM
Cn1nc(C(=O)NCc2ccc(C(=O)O)cc2)cc1-c1ccc2[nH]c(-c3ccncc3)cc2c1 — IC50 (MMP2; enzyme activity, inhibitor): > 22 µM
Nc1ccc(-c2ccncc2)cc1NC(=O)N1CCCC1 — IC50 (HDAC7; enzyme activity, inhibitor): > 33.3 µM
Cc1noc(-c2cc3cc(-c4nc(C(=O)NCc5ccccc5)[nH]c4C)ccc3[nH]2)n1 — IC50 (MMP2; enzyme activity, inhibitor): > 20 µM
CN1CCN(c2ccc(Nc3ncc4cc(C#N)c(=O)n(C5CCCC5)c4n3)cc2)CC1 — IC50 (Protein kinase C epsilon type (PRKCE, Homo sapiens, UniProt Q02156); enzyme activity, inhibitor): 6.31 µM
Cc1noc(-c2cc3cc(-c4nc(C(=O)NCc5ccccn5)[nH]c4C)ccc3[nH]2)n1 — IC50 (MMP2; enzyme activity, inhibitor): > 20 µM
COc1ccc2nc(N(CCN(C)C)C(=O)c3ccc(Cl)s3)sc2c1 — IC50 (Short transient receptor potential channel 6 (Trpc6, Mus musculus, UniProt Q61143); calcium signal, fluorescence): 61.1 µM
CN1C2CCCC1CC(NC(=O)c1nn(C)c3ccccc13)C2 (stereo not shown) — IC50 (ADRB2; ligand displacement, radioligand; cell membranes): 42.1 µM
Cc1c(C(=O)NN2CCCCC2)nc(-c2ccc(Cl)cc2Cl)n1-c1ccc(OS(=O)(=O)CCC(F)(F)F)cc1 — IC50 (CNR2; GTPγS binding, antagonist; cell membranes): 0.288 µM
Cc1ccc(S(=O)(=O)N2C(=O)COC23C=CC(=O)C=C3)cc1 — IC50 (MMP2; enzyme activity, inhibitor, fluorescence): 6.8 µM
CC/C(=C(\c1ccc(O)cc1)c1ccc(OCCN(C)C)cc1)c1ccccc1 — IC50 (Histone-lysine N-methyltransferase SETD7 (SETD7, Homo sapiens, UniProt Q8WTS6); enzyme activity, inhibitor): > 333 µM
CC[C@@H](C(=O)Nc1ccc(C(N)=O)c(F)c1)n1cc(OC)c(-c2cc(Cl)ccc2-n2cc(C(F)(F)F)nn2)cc1=O — IC50 (Coagulation factor X (F10, Homo sapiens, UniProt P00742); enzyme activity, inhibitor): 1.7 µM
O=C(O)C(=O)CC(=O)c1cccc(N(Cc2ccccc2)Cc2ccccc2)c1 — IC50 (Dual specificity protein phosphatase 3 (DUSP3, Homo sapiens, UniProt P51452); enzyme activity, inhibitor, absorbance; pH 7): 113 µM
CCCC[C@H](NC(=O)C1CN(C)C1)c1ncc(-c2cc3ccccc3nc2OC)[nH]1 — IC50 (HDAC7; enzyme activity, inhibitor): > 30 µM
O=[N+]([O-])C1=Cc2ccccc2OC1C(F)(F)F (stereo not shown) — IC50 (P2Y purinoceptor 6 (P2RY6, Homo sapiens, UniProt Q15077); calcium signal, antagonist, fluorescence): 2.62 µM
